Source: ChEMBL document CHEMBL1142422, “Affinity purification and characterization of a key enzyme responsible for circadian rhythmic control of nyctinasty in Lespedeza cuneata L” (Bioorg Med Chem, 2008)
pKi: −log10 of the molar value. One block for each compound: values may come before it. Active and inactive are the calls of the source. The rule behind the calls is not given here.

Columns and labels:
Prunus dulcis = test: Inhibition of Almond beta-glucosidase in acetate buffer at pH 5.0 at 1 mM
How it was run: (§1)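 Commercial glycosidases were preincubated with varied inhibitor amounts for 15 min at 37 °C in 50 mM acetate buffer: pH 5.0 for the β-glucosidases and β-galactosidase, pH 6.8 for α-glucosidase. The matching p-nitrophenyl glycoside was then added, and the reaction was stopped with 0.5 M Na2CO3. p-Nitrophenol was read at 405 nm. Ki came from Lineweaver–Burk plots, and percent inhibition was also scored at 1 mM inhibitor.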

[1] = Inhibition of Aspergillus niger beta-glucosidase in acetate buffer at pH 5.0; how it was run: as §1
[2] = target: T1, Beta-galactosidase (Aspergillus oryzae) (UniProt Q2U7N3); test: Inhibition of Aspergillus oryzae beta-galactosidase in acetate buffer at pH 5.0 at 1 mM; how it was run: as §1
T1 sequence (whole entry): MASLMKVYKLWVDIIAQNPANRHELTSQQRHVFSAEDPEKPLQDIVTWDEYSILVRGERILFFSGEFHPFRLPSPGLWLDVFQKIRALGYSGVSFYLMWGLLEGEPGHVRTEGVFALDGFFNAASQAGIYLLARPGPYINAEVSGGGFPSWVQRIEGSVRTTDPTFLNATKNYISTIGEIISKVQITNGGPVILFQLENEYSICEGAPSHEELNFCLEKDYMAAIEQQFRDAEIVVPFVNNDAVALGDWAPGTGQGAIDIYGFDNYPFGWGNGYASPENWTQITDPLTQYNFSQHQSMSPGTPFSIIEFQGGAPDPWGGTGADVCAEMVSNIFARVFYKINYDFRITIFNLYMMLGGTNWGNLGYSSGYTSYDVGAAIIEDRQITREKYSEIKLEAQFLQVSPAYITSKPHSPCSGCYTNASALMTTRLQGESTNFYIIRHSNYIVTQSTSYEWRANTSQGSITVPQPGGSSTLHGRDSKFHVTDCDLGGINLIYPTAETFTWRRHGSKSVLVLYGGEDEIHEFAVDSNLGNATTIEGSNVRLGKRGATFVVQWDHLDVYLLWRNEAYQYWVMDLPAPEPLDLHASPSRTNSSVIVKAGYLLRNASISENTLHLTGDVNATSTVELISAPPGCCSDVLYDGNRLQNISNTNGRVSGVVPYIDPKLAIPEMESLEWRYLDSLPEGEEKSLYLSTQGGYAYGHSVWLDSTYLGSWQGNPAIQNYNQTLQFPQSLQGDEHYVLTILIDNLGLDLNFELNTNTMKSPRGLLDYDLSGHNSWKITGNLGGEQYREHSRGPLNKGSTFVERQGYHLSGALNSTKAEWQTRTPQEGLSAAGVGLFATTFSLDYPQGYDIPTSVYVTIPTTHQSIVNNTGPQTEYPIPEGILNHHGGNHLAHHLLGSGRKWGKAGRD

[3] = Inhibition of Aspergillus niger beta-glucosidase in acetate buffer at pH 4.5
How it was run: (§2)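 Aspergillus niger β-glucosidase was preincubated with inhibitor for 15 min at 37 °C before the p-nitrophenyl glucoside was added. Buffers were 25 mM acetate at pH 4.5–5.5 and 25 mM Bis-Tris at pH 6.0. The reaction was stopped with 0.5 M Na2CO3, and released p-nitrophenol was read at 405 nm. Ki was derived from Lineweaver–Burk plots.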

[4] = Inhibition of Aspergillus niger beta-glucosidase in acetate buffer at pH 5.5; how it was run: as §2
[5] = Inhibition of Aspergillus niger beta-glucosidase in acetate buffer at pH 6.0
[6] = system: Geobacillus stearothermophilus; test: Inhibition of Bacillus stearothermophilus alpha-glucosidase in acetate buffer at pH 6.8 at 1 mM; how it was run: as §1
[7] = Binding affinity to leaf opening factor beta-glucosidase relative to potassium lespedezate; design: unit not given here
How it was run: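 Purified LOFG was added to 25 mM acetate pH 4.5 containing 1 mM of each substrate analog, preincubated at 37 °C. The mixture was incubated 2 h at 37 °C, then stopped with 0.1 M Tris-HCl pH 9.0, bringing the pH to 8.0. The released aglycon was quantified by RP-HPLC, and activity was expressed relative to potassium lespedezate.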

[8] = Activity of leaf opening factor beta-glucosidase at pH 4.5
How it was run: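 Purified leaf-opening factor β-glucosidase (LOFG) from L. cuneata leaves, assayed in 25 mM acetate pH 4.5 with potassium lespedezate at four substrate levels. The semicarbazone of the released α-keto acid was trapped with 1 mM semicarbazide and quantified by RP-HPLC after 2 h at 37 °C. Km was taken from a Lineweaver–Burk plot.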

- inhibition (Prunus dulcis): < 90%
- pKi [1]: 5.89
- Activity [2]: inactive
- pKi [3]: 5.46
- pKi [4]: 5.88
- pKi [5]: 5.39
- Activity [6]: inactive
Structure (SMILES): OCC(=Nc1ccc(O)cc1)N[C@@H]1O[C@H](CO)[C@@H](O)[C@H](O)[C@H]1O

- Activity [7]: 0
Structure (SMILES): O=C(O)/C(=C/c1ccc(O)cc1)O[C@@H]1O[C@H](CO)[C@@H](O)[C@H](O)[C@H]1O

More lines, now with the values behind:

Structure (SMILES): OC/C(=C\c1ccc(O)cc1)N[C@@H]1O[C@H](CO)[C@@H](O)[C@H](O)[C@H]1O
- Activity [7]: 113

Structure (SMILES): O=C(O)C(Cc1ccc(O)cc1)O[C@@H]1O[C@H](CO)[C@@H](O)[C@H](O)[C@H]1O (stereo partly drawn)
- Activity [7]: 26

Structure (SMILES): O=C(O)/C(=C\c1ccc(O)cc1)O[C@@H]1O[C@H](CO)[C@@H](O)[C@H](O)[C@H]1O
- Km [8]: 548 µM

Structure (SMILES): O=C(O)/C(=C\c1ccc(O)cc1)O[C@@H]1O[C@H](CO)[C@H](O)[C@H](O)[C@H]1O
- Activity [7]: 0

Structure (SMILES): O=C(O)/C(=C/c1ccc(O)cc1)O[C@@H]1O[C@H](CO)[C@H](O)[C@H](O)[C@H]1O
- Activity [7]: 0
